Calls of active or inactive are those of the source. No cut-off for these calls is given here.
Columns and labels:
[1] = target: T1, Tumor necrosis factor ligand superfamily member 11 (Mus musculus) (UniProt O35235); test: Inhibition of RANKL-stimulated JNK in ICR mouse BMMC assessed as reduction in c-Jun phosphorylation at 1 to 20 uM incubated for 12 hrs by Western blotting method
T1 sequence (whole entry): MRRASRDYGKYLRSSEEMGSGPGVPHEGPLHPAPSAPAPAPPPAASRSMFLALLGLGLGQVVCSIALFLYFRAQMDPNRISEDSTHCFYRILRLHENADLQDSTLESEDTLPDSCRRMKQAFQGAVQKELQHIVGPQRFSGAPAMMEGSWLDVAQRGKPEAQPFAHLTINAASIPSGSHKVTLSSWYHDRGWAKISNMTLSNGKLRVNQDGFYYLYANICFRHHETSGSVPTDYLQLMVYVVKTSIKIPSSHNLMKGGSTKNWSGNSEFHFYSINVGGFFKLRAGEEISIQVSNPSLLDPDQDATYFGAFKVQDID

BMMC [2] = test: Inhibition of RANKL/M-CSF-stimulated osteoclastogenesis in ICR mouse BMMC assessed as reduction in TRAP positive multinucleated cells at 1 to 20 uM incubated for 7 days by light microscopy; assay type: functional
Outline: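 JNK inhibitor SP600125 used as reference. For blots, BMMs were incubated with RANKL 100 ng/mL for 12 h, then SP600125 for 4 h; lysates probed for phospho-c-Jun, c-Jun, c-Fos and NFATc1, with β-actin as control. For TRAP counts, BMMs were given RANKL 1 h, then SP600125 (1, 10, 20 μM) with M-CSF 30 ng/mL.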

[3] = target: T1, Tumor necrosis factor ligand superfamily member 11 (Mus musculus); test: Inhibition of RANKL-induced c-FOS protein expression in ICR mouse BMMC at 1 to 20 uM incubated for 12 hrs by Western blotting method; assay type: functional
[4] = target: T1, Tumor necrosis factor ligand superfamily member 11 (Mus musculus); test: Inhibition of RANKL-induced NFATc1 protein expression in ICR mouse BMMC at 1 to 20 uM incubated for 12 hrs by Western blotting method; assay type: functional
[5] = target: T1, Tumor necrosis factor ligand superfamily member 11 (Mus musculus); test: Inhibition of RANKL-induced c-FOS protein expression in ICR mouse BMMC at 1 to 10 uM incubated for 12 hrs by Western blotting method; assay type: functional
Outline: (§1)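 BMMs prestimulated with RANKL 100 ng/mL for 12 h, then treated at the indicated times and concentrations. Whole-cell lysates (20 μg/lane) run on 10% SDS-PAGE and blotted to nitrocellulose. Probed with anti-c-Fos and anti-NFATc1 (1:1000), β-actin as internal control, ECL detection.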

[6] = Inhibition of RANKL protein expression in ICR mouse BMMC co-cultured with primary osteoblasts at 1 to 10 uM incubated for 48 hrs by ELISA method relative to untreated control; assay type: functional
Outline: (§2)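 Coculture of BMMs (3 × 10^5 cells/well) with calvarial osteoblasts from 1-day-old mice (2.5 × 10^4 cells/well). Cells prestimulated with RANKL 100 ng/mL for 1 h, then treated for 48 h with M-CSF 30 ng/mL present. RANKL measured in cell lysate and OPG in culture medium, both by ELISA. Mean ± SEM of two independent experiments; Student's t test.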

[7] = (§3) Inhibition of RANKL/M-CSF-stimulated IL-6 protein expression in ICR mouse BMMC at 1 to 10 uM incubated for 48 hrs by ELISA method relative to untreated control; assay type: functional
Outline: (§4)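 BMMs (3 × 10^5 cells/well) prestimulated with RANKL 100 ng/mL for 1 h, then treated (1, 5, 10 μM) with M-CSF 30 ng/mL. Cytokines and chemokines in culture medium measured by ELISA. Methods give 7 days of treatment; legend gives 48 h. Mean ± SEM of two independent experiments; Student's t test.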

BMMC [8] = test: as §3; assay type: functional; outline: as §4
[9] = target: MAP kinase p38 (Mus musculus) (UniProt P47811+O08911+Q9WUI1+Q9Z1B7); test: Inhibition of RANKL-stimulated p38 phosphorylation in ICR mouse BMMC at 1 to 10 uM incubated for 12 hrs by Western blotting method; assay type: protein assay
Outline: (§5)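 BMMs stimulated with RANKL (100 ng/mL) for 1 h, then treated for 12 h. Whole-cell lysates run on 10% SDS-PAGE and probed (1:1000) for phospho- and total AKT, ERK, JNK and p38, with ECL detection. Blots representative of at least two experiments.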

[10] = (§6) Inhibition of RANKL/M-CSF-stimulated TNFalpha protein expression in ICR mouse BMMC at 1 to 10 uM incubated for 48 hrs by ELISA method relative to untreated control; assay type: functional; outline: as §4
BMMC [11] = test: as §6; assay type: functional; outline: as §4
[12] = (§7) Inhibition of RANKL/M-CSF-stimulated IL-1beta protein expression in ICR mouse BMMC at 1 to 10 uM incubated for 48 hrs by ELISA method relative to untreated control; assay type: functional; outline: as §4
BMMC [13] = test: as §7; assay type: functional; outline: as §4
[14] = (§8) Inhibition of RANKL/M-CSF-stimulated RANTES protein expression in ICR mouse BMMC at 1 to 10 uM incubated for 48 hrs by ELISA method relative to untreated control; assay type: functional; outline: as §4
BMMC [15] = test: as §8; assay type: functional; outline: as §4
[16] = target: T1, Tumor necrosis factor ligand superfamily member 11 (Mus musculus); test: Inhibition of RANKL-stimulated ERK phosphorylation in ICR mouse BMMC at 1 to 10 uM incubated for 12 hrs by Western blotting method; outline: as §5
[17] = Toxicity against ICR mouse BMMC assessed as reduction in cell viability up to 100 uM after 72 hrs by WST8 assay
Outline: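 BMMs cultured with RANKL (100 ng/mL) and test compound at 0, 1, 5, 10 and 100 μM for 72 h. Viability read by WST-8 (CCK-8) assay.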

[18] = target: RAC-alpha serine/threonine-protein kinase (Mus musculus) (UniProt P31750); test: Inhibition of RANKL-stimulated AKT phosphorylation in ICR mouse BMMC at 1 to 10 uM incubated for 12 hrs by Western blotting method; outline: as §5
[19] = target: T2, Nuclear factor NF-kappa-B complex (Homo sapiens) (UniProt Q00653+P19838+Q04206); test: Inhibition of RANKL-stimulated NFkappaB (unknown origin) expressed in ICR mouse BMMC assessed as reduction in transcriptional activity at 1 to 10 uM incubated for 12 hrs by SEAP based reporter gene assay relative to untreated control
Outline: (§9)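 BMMs (5 × 10^5 cells/well) stimulated with RANKL 100 ng/mL for 1 h, then transfected (Lipofectamine 2000) with 300 ng pNF-κB-SEAP-NPT (four NF-κB sites) or control SEAP-NPT. After 24 h, treated (0, 1, 5, 10 μM) for 12 h at 37 °C with M-CSF and RANKL. Supernatant SEAP fluorescence read at ex 360/em 449 nm, given as % of control. Two experiments.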

[20] = target: T1, Tumor necrosis factor ligand superfamily member 11 (Mus musculus); test: Inhibition of RANKL-induced NFATc1 protein expression in ICR mouse BMMC at 1 to 10 uM incubated for 12 hrs by Western blotting method; assay type: functional; outline: as §1
[21] = target: T2, Nuclear factor NF-kappa-B complex (Homo sapiens); test: Inhibition of RANKL-stimulated NFkappaB (unknown origin) expressed in ICR mouse BMMC assessed as reduction in transcriptional activity at 1 to 10 uM incubated for 12 hrs by SEAP based reporter gene assay; outline: as §9
BMMC [22] = test: Inhibition of RANKL protein expression in ICR mouse BMMC co-cultured with primary osteoblasts at 1 to 10 uM incubated for 48 hrs by ELISA method; assay type: functional; outline: as §2
Osteoblast = test: Increase in OPG protein expression in RANKL-stimulated mouse primary osteoblasts co-cultured with ICR mouse BMMC at 1 to 10 uM incubated for 48 hrs by ELISA method relative to untreated control; assay type: functional; outline: as §2
[23] = target: T1, Tumor necrosis factor ligand superfamily member 11 (Mus musculus); test: Inhibition of RANKL-induced NFATc1 mRNA expression in ICR mouse BMMC at 5 uM incubated for 12 hrs by qRT-PCR method; assay type: functional
Outline: (§10)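 BMMs stimulated with RANKL (100 ng/mL) for 12 h, then treated at the indicated times and concentrations. c-Fos and NFATc1 mRNA quantified by real-time PCR.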

[24] = Inhibition of RANKL/M-CSF-stimulated osteoclastogenesis in ICR mouse BMMC assessed as reduction in TRAP positive multinucleated cells at 1 to 10 uM incubated for 7 days by light microscopy relative to untreated control; assay type: functional
Outline: (§11)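 BMMs from 6-week-old ICR mouse femurs/tibiae (M-CSF expanded; 5 × 10^5 cells/well) stimulated with RANKL 100 ng/mL for 1 h, then treated (1, 5, 10 μM) with M-CSF 30 ng/mL for 7 days. Fixed and TRAP-stained; TRAP+ cells with ≥3 nuclei counted by light microscopy. Mean ± SEM, two experiments.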

[25] = target: T1, Tumor necrosis factor ligand superfamily member 11 (Mus musculus); test: Inhibition of RANKL-induced c-FOS mRNA expression in ICR mouse BMMC at 5 uM incubated for 12 hrs by qRT-PCR method; assay type: functional; outline: as §10
[26] = (§12) Inhibition of RANKL/M-CSF-stimulated MIP-1alpha protein expression in ICR mouse BMMC at 1 to 10 uM incubated for 48 hrs by ELISA method relative to untreated control; assay type: functional; outline: as §4
BMMC [27] = test: as §12; assay type: functional; outline: as §4
[28] = target: T1, Tumor necrosis factor ligand superfamily member 11 (Mus musculus); test: Inhibition of RANKL-stimulated IkappaBalpha degradation in ICR mouse BMMC at 1 to 10 uM incubated for 4 hrs by Western blotting method
BMMC [29] = test: Inhibition of RANKL/M-CSF-stimulated osteoclastogenesis in ICR mouse BMMC assessed as reduction in TRAP positive multinucleated cells at 1 to 10 uM incubated for 7 days by light microscopy; assay type: functional; outline: as §11
[30] = (§13) Inhibition of RANKL/M-CSF-stimulated MCP1 protein expression in ICR mouse BMMC at 1 to 10 uM incubated for 48 hrs by ELISA method relative to untreated control; assay type: functional; outline: as §4
BMMC [31] = test: as §13; assay type: functional; outline: as §4
[32] = target: T1, Tumor necrosis factor ligand superfamily member 11 (Mus musculus); test: Inhibition of RANKL-stimulated JNK phosphorylation in ICR mouse BMMC at 1 to 10 uM incubated for 12 hrs by Western blotting method; outline: as §5
[33] = target: Transcription factor p65 (Mus musculus) (UniProt Q04207); test: Inhibition of RANKL-stimulated NFkappaB p65 phosphorylation in ICR mouse BMMC at 1 to 10 uM incubated for 4 hrs by Western blotting method
Chain of Transcription factor p65 (Mus musculus) (Q04207 whole entry): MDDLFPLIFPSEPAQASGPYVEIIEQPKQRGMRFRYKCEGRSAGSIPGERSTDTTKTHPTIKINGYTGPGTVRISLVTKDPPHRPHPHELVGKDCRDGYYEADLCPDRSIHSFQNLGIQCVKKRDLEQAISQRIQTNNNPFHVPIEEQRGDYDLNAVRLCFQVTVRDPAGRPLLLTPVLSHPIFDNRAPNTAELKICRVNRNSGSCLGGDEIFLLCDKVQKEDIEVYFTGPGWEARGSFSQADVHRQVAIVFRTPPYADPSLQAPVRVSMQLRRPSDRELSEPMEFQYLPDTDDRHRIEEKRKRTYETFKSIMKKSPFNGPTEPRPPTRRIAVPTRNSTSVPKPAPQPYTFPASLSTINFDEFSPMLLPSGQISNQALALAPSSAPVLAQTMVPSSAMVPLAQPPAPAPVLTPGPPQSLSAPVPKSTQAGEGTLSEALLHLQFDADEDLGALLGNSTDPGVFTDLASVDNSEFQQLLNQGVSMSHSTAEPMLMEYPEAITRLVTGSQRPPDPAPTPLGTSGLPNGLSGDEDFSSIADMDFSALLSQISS

T2 sequence (P19838 whole entry, looked up): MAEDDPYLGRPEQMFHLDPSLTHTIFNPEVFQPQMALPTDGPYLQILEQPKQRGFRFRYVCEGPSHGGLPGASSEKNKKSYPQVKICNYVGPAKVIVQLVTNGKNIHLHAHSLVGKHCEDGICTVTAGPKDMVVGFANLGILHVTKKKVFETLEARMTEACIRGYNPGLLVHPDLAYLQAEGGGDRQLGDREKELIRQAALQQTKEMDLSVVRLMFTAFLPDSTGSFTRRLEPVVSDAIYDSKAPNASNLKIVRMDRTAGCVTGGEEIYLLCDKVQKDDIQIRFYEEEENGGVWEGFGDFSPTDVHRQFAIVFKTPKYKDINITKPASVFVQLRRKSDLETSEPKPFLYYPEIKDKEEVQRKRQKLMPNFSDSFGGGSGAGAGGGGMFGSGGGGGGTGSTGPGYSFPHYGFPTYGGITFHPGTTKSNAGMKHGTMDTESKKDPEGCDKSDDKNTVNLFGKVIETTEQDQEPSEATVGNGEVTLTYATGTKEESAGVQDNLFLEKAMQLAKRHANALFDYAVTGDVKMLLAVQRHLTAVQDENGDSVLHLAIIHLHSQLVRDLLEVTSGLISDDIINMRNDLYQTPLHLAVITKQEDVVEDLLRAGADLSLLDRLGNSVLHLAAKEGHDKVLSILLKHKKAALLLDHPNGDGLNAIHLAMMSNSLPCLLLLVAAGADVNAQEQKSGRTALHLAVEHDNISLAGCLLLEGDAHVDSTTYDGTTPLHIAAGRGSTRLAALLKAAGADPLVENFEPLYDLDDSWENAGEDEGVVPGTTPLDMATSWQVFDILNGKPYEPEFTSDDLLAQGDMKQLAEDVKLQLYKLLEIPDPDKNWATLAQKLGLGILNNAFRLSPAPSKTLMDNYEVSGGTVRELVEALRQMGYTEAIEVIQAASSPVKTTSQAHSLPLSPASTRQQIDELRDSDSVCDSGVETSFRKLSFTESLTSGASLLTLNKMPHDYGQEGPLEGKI
T2 sequence (Q00653 whole entry, looked up): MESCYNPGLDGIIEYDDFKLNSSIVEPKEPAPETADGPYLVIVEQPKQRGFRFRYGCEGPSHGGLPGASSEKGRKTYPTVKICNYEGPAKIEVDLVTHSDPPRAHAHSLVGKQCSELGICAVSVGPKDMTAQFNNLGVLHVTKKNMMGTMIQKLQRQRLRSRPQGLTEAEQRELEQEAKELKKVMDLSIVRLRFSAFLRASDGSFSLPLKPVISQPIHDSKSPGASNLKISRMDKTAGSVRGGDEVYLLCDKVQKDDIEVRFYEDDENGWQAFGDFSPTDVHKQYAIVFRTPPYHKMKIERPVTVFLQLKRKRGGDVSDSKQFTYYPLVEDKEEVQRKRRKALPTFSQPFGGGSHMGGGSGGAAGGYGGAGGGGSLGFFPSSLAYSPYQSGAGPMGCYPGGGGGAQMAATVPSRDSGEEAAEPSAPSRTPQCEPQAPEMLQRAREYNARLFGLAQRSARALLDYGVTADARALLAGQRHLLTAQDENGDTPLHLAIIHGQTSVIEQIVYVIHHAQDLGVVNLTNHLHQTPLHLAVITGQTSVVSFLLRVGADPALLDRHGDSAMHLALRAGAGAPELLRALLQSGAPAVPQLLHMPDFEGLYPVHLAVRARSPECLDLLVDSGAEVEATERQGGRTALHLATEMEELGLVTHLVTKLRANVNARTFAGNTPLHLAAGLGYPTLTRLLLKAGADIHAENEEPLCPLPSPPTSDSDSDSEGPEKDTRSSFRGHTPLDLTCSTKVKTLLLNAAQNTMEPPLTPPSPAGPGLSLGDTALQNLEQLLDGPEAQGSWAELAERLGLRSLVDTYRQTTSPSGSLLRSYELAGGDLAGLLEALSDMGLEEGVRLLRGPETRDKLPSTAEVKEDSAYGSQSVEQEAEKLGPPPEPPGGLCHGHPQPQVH
T2 sequence (Q04206 whole entry, looked up): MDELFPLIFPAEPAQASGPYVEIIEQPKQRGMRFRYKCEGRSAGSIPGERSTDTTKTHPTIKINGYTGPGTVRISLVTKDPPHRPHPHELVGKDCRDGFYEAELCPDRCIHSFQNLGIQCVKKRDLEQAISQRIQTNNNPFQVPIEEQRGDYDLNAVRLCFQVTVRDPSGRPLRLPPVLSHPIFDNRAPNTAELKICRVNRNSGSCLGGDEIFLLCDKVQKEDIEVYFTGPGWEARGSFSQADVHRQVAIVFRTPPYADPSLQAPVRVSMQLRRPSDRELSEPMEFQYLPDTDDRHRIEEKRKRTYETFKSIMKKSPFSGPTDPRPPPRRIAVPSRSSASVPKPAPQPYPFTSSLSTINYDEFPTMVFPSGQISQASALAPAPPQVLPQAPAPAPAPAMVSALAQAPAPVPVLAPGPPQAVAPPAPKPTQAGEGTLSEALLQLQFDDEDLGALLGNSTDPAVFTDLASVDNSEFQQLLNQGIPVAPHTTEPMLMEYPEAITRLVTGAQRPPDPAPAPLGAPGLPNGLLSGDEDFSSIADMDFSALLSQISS
Chain of RAC-alpha serine/threonine-protein kinase (Mus musculus) (P31750 whole entry): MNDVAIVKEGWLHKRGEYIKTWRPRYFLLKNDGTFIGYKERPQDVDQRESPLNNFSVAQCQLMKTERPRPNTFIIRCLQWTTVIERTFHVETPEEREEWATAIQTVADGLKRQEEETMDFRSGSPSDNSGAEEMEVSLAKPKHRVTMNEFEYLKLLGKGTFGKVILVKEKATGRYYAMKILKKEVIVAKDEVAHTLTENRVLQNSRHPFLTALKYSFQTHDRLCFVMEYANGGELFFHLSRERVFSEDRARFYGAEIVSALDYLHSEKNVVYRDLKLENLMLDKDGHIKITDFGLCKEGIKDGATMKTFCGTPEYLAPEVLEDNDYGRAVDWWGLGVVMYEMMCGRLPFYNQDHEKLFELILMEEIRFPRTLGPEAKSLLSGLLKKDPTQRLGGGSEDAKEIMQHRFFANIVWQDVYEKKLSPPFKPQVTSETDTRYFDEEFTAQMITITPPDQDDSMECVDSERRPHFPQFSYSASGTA

SMILES: Oc1c2ccccc2c2c3c(cccc13)N=N2
- inhibition [1]: Active
- inhibition (BMMC [2]): Active
- inhibition [3]: Active
- inhibition [4]: Active

SMILES: COc1ccc(-c2coc3cc(O)ccc3c2=O)cc1 [FORMONONETIN]
- inhibition [5]: Dose-dependent effect
- fold change (FC) [6]: 1.5
- inhibition (INH) [7]: 9.2%
- inhibition (BMMC [8]): Dose-dependent effect
- inhibition [9]: Dose-dependent effect
- inhibition (INH) [10]: 27.1%
- inhibition (BMMC [11]): Dose-dependent effect
- inhibition (INH) [12]: 25.1%
- inhibition (BMMC [13]): Dose-dependent effect
- inhibition (INH) [14]: 7.1%
- inhibition (BMMC [15]): Dose-dependent effect
- inhibition [16]: Dose-dependent effect
- Activity [17]: Non-toxic
- inhibition [18]: Dose-dependent effect
- fold change (FC) [19]: 1.3
- inhibition [20]: Dose-dependent effect
- inhibition [21]: Dose-dependent effect
- inhibition (BMMC [22]): Dose-dependent effect
- fold change (FC) (Osteoblast): 1.2
- inhibition [23]: Active
- fold change (FC) [24]: 1.3
- inhibition [25]: Active
- inhibition (INH) [26]: 23.1%
- inhibition (BMMC [27]): Dose-dependent effect
- inhibition [28]: Active
- inhibition (BMMC [29]): Dose-dependent effect
- inhibition (INH) [30]: 27.4%
- inhibition (BMMC [31]): Dose-dependent effect
- inhibition [32]: Dose-dependent effect
- inhibition [33]: Active
